Reference: ChEMBL document CHEMBL5252603, “Discovery of 2-aminoquinolone acid derivatives as potent inhibitors of SARS-CoV-2” (Bioorg Med Chem Lett, 2023)

Experiments:
SARS-CoV-2 = experiment: Antiviral activity against Severe acute respiratory syndrome coronavirus 2 infected in Vero cells; format: functional, organism-based; settings: Severe acute respiratory syndrome coronavirus 2, Vero
Vero = experiment: Cytotoxicity against african green monkey Vero cells; format: toxicity, cell-based; settings: chlorocebus sabaeus
Outline: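 Uninfected Vero cells were tested in parallel with the antiviral immunocytochemistry assay. CC50 was derived from at least two independent experiments.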

[1] = Selectivity index, ratio of CC50 for african green monkey Vero cells to EC50 for Severe acute respiratory syndrome coronavirus 2; format: toxicity; settings: read-out: Ratio CC50/EC50
HFL1 = experiment: Cytotoxicity against human HFL1 cells; format: toxicity, cell-based
Outline: (§1)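 Cell viability was measured by the EZ-Cytox assay, with CC50 as the read-out. Cell lines: HFL-1, human embryonic lung; L929, mouse fibroblast; NIH 3T3, mouse embryonic fibroblast; CHO-K1, Chinese hamster ovary.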

L929 = experiment: Cytotoxicity against mouse L929 cells; format: toxicity, cell-based; outline: as §1
NIH3T3 = experiment: Cytotoxicity against mouse NIH3T3 cells; format: toxicity, cell-based; outline: as §1
CHO-K1 = experiment: Cytotoxicity against CHO-K1 cells; format: toxicity, cell-based, Cricetulus griseus; settings: chinese hamster; outline: as §1
[2] = target: Voltage-gated inwardly rectifying potassium channel KCNH2 (Homo sapiens, UniProt Q12809); experiment: Binding affinity to human ERG; format: toxicity
Outline: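 hERG fluorescence polarization ligand-binding assay; IC50 read-out.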

CYP1A2 = target: T1, CYP1A2 (Homo sapiens, UniProt P05177); experiment: Inhibition of human CYP1A2 at 10 uM relative to control; format: ADME
T1 sequence (P05177 whole entry): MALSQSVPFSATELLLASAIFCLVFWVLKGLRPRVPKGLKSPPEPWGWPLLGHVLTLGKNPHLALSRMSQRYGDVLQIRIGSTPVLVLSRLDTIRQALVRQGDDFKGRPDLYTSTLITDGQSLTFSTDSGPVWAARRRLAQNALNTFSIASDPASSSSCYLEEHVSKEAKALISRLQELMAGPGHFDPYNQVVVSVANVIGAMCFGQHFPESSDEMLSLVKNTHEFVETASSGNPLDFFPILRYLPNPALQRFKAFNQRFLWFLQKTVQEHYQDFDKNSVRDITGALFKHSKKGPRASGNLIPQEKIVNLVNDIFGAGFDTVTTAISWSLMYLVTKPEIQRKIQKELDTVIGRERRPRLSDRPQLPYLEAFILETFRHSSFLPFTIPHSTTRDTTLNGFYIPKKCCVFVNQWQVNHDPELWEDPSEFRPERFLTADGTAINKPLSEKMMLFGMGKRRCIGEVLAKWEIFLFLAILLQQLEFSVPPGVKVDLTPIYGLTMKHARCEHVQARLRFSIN

CYP2C9 = CYP2C9 (Homo sapiens, UniProt P11712); experiment: Inhibition of human CYP2C9 at 10 uM relative to control; format: ADME
CYP2C19 = CYP2C19 (Homo sapiens, UniProt P33261); experiment: Inhibition of human CYP2C19 at 10 uM relative to control; format: ADME
CYP2D6 = CYP2D6 (Homo sapiens, UniProt P10635); experiment: Inhibition of human CYP2D6 at 10 uM relative to control; format: ADME
CYP3A4 = CYP3A4 (Homo sapiens, UniProt P08684); experiment: Inhibition of human CYP3A4 at 10 uM relative to control; format: ADME
[3] = Microsomal stability in mouse liver microsomes assessed as compound remaining after 30 mins in presence of NADPH; format: ADME, Microsome; settings: read-out: Stability
[4] = Microsomal stability in rat liver microsomes assessed as compound remaining after 30 mins in presence of NADPH; format: ADME, Microsome; settings: read-out: Stability
[5] = Microsomal stability in dog liver microsomes assessed as compound remaining after 30 mins in presence of NADPH; format: ADME, Canis lupus familiaris, Microsome; settings: read-out: Stability
[6] = Microsomal stability in human liver microsomes assessed as compound remaining after 30 mins in presence of NADPH; format: ADME, Microsome; settings: read-out: Stability

Chain of Voltage-gated inwardly rectifying potassium channel KCNH2 (Q12809 whole entry): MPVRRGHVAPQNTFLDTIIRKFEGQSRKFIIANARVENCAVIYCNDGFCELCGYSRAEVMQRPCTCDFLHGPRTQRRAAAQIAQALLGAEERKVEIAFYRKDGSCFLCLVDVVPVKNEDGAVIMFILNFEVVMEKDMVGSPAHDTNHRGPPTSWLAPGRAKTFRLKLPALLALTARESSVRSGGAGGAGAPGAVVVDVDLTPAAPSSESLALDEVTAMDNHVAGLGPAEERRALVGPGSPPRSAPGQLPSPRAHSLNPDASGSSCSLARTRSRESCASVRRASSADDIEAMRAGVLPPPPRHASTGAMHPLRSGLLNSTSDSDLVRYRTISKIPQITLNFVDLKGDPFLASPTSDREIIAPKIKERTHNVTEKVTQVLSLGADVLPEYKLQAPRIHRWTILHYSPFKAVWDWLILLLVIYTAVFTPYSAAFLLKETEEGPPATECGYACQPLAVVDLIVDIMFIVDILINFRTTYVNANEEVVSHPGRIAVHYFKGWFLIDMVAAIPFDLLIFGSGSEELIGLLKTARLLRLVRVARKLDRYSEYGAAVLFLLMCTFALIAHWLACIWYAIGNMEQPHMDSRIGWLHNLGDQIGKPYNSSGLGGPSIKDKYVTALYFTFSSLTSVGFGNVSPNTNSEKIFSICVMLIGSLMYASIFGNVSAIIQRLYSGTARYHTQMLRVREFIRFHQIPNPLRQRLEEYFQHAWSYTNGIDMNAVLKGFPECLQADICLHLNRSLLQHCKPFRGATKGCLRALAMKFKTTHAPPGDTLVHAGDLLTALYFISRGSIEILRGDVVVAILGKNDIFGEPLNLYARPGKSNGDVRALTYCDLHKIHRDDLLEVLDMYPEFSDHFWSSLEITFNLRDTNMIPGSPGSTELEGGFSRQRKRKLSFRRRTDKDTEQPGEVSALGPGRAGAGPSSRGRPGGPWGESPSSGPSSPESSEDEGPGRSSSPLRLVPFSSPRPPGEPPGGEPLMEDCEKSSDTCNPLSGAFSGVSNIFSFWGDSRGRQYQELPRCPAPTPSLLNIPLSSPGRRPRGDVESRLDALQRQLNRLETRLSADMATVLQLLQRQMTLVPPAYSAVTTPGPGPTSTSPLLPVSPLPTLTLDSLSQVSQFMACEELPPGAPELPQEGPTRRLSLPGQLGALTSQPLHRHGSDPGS
Chain of CYP2C9 (P11712 whole entry): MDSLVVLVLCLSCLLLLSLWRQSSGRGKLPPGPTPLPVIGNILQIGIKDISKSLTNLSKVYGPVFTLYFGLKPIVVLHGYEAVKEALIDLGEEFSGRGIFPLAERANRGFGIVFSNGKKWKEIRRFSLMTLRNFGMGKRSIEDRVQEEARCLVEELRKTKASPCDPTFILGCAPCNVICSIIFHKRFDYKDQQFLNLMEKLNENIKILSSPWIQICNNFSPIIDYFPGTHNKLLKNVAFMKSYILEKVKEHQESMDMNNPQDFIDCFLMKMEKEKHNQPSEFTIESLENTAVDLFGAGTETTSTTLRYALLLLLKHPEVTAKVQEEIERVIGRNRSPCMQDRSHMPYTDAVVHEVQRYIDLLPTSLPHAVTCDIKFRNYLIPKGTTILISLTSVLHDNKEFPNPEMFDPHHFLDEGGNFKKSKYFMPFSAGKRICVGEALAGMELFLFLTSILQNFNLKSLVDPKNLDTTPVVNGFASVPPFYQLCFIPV
Chain of CYP2C19 (P33261 whole entry): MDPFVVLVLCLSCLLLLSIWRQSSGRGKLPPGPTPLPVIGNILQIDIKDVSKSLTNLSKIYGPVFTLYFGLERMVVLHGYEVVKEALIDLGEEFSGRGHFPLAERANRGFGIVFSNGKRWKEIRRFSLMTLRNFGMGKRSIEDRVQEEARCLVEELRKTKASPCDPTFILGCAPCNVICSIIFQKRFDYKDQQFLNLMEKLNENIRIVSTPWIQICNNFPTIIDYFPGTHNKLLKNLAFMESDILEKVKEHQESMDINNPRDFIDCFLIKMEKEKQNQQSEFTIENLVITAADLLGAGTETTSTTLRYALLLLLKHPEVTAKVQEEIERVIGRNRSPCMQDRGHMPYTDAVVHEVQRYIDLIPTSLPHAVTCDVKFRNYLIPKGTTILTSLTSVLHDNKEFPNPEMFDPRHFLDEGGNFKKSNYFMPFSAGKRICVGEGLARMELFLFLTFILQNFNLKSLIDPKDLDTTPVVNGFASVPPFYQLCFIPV
Chain of CYP3A4 (P08684 whole entry): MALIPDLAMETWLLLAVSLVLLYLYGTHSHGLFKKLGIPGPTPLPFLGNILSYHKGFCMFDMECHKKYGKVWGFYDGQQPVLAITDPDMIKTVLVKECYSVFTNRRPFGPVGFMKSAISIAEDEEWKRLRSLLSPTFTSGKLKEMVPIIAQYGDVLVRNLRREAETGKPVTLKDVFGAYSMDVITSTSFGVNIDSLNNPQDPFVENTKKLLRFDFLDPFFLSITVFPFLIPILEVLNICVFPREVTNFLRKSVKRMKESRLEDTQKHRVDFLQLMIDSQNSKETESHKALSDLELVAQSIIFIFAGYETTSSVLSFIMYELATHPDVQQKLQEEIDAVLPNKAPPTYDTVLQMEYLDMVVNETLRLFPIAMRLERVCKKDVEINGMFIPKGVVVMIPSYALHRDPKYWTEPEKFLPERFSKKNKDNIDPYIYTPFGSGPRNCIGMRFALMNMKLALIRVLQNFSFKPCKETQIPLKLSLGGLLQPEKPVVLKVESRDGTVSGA
Chain of CYP2D6 (P10635 whole entry): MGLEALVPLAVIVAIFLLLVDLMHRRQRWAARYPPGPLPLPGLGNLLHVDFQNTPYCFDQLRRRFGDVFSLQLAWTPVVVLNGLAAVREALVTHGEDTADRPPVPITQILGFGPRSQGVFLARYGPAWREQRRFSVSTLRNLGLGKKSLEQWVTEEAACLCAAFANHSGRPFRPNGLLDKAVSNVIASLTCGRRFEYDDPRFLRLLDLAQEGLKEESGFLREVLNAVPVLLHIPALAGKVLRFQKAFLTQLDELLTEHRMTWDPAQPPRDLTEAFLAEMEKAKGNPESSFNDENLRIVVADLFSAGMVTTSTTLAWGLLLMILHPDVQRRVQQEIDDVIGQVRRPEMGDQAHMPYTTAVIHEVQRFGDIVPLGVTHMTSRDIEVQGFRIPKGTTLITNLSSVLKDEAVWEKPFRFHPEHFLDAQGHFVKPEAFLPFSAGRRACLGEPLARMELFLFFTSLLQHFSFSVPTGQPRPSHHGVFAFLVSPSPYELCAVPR

In the case of CNC(=O)c1c(Nc2cccc(F)c2)[nH]c2cc(Cl)ccc2c1=O, the EC50 (SARS-CoV-2) is reported as 7.9 µM, the CC50 (Vero) is reported as > 25 µM and the selectivity ratio [1] is reported as 3.2.

For CCN(CC)CCCC(C)Nc1ccnc2cc(Cl)ccc12 (stereo not drawn) [CHLOROQUINE], the EC50 (SARS-CoV-2) was 8.2 µM, the CC50 (Vero) was > 25 µM and the selectivity ratio [1] was 3.

In the case of CN(C)CCCNc1[nH]c2cc(Cl)ccc2c(=O)c1C(=O)O, the EC50 (SARS-CoV-2) is reported as > 25 µM, the CC50 (Vero) is reported as > 25 µM and the selectivity ratio [1] is reported as 1.

For COc1ccc2[nH]c(Nc3cccc(F)c3)c(C(=O)O)c(=O)c2c1, the EC50 (SARS-CoV-2) was 3.3 µM, the CC50 (Vero) was > 25 µM and the selectivity ratio [1] was 7.6.

For COC(=O)c1c([S+](C)[O-])[nH]c2ccccc2c1=O (stereo not drawn), the EC50 (SARS-CoV-2) was 13.4 µM, the CC50 (Vero) was > 25 µM and the selectivity ratio [1] was 1.9.

For O=C(O)c1c(Nc2cccc(F)c2)[nH]c2ccccc2c1=O, the EC50 (SARS-CoV-2) was 4 µM, the CC50 (Vero) was > 25 µM and the selectivity ratio [1] was 6.2.

For O=C(O)c1c(Nc2cccc(F)c2)[nH]c2cc(F)c(F)cc2c1=O, the EC50 (SARS-CoV-2) was 3.3 µM, the CC50 (Vero) was > 25 µM and the selectivity ratio [1] was 7.5.

With O=C(O)c1c(Nc2ccc(F)cc2)[nH]c2ccc(Cl)cc2c1=O the EC50 (SARS-CoV-2) was 2.8 µM, the CC50 (Vero) was > 25 µM and the selectivity ratio [1] was 8.9.

Work on COC(=O)c1c([S+](C)[O-])[nH]c2cc(Cl)ccc2c1=O (stereo not drawn) yielded an EC50 (SARS-CoV-2) of 9.4 µM, a CC50 (Vero) of 12 µM and a selectivity ratio [1] of 1.3.

In the case of O=C(O)c1c(Nc2cccc(F)c2)[nH]c2ccc(Cl)cc2c1=O, the EC50 (SARS-CoV-2) is reported as 1.5 µM, the CC50 (Vero) is reported as > 25 µM and the selectivity ratio [1] is reported as 17.

With O=C(O)c1c(Nc2ccc(F)cc2)[nH]c2cc(F)c(F)cc2c1=O the EC50 (SARS-CoV-2) was 3.5 µM, the CC50 (Vero) was > 25 µM and the selectivity ratio [1] was 7.2.

For CCC(CC)COC(=O)[C@H](C)N[P@](=O)(OC[C@H]1O[C@@](C#N)(c2ccc3c(N)ncnn23)[C@H](O)[C@@H]1O)Oc1ccccc1, the CC50 (Vero) was > 25 µM.

In the case of O=c1cc(Nc2cccc(F)c2)[nH]c2cc(F)c(F)cc12, the EC50 (SARS-CoV-2) is reported as > 25 µM, the CC50 (Vero) is reported as > 25 µM and the selectivity ratio [1] is reported as 1.

For O=C(O)c1c(Nc2cccc(F)c2)[nH]c2cc(Cl)ccc2c1=O, the EC50 (SARS-CoV-2) was 1.5 µM, the CC50 (Vero) was > 25 µM and the selectivity ratio [1] was 16. The CC50 (HFL1) was 48 µM, the CC50 (L929) was > 100 µM and the CC50 (NIH3T3) was 67 µM. The CC50 (CHO-K1) was 55 µM, the IC50 [2] was > 100 µM and the inhibition at 10 µM (CYP1A2) was 72%. For the same molecule, the inhibition at 10 µM (CYP2C9) was 59%, the inhibition at 10 µM (CYP2C19) was 9% and the inhibition at 10 µM (CYP2D6) was 3%. The inhibition at 10 µM (CYP3A4) was < 1%, the remaining at 0.5 h [3] was 24% and the remaining at 0.5 h [4] was 14%. For the same molecule, the remaining at 0.5 h [5] was 65% and the remaining at 0.5 h [6] was 62%.

For O=C(O)c1c(NC2CCCCC2)[nH]c2cc(Cl)ccc2c1=O, the EC50 (SARS-CoV-2) was 4.4 µM, the CC50 (Vero) was > 25 µM and the selectivity ratio [1] was 5.7.

With CC(C)(C)[C@H](NC(=O)C(F)(F)F)C(=O)N1C[C@H]2[C@@H]([C@H]1C(=O)N[C@H](C#N)C[C@@H]1CCNC1=O)C2(C)C the CC50 (Vero) was > 25 µM.
